EC50 and Activity data for 19 compounds are collected here from ChEMBL document CHEMBL1156940, “Modified cap group suberoylanilide hydroxamic acid histone deacetylase inhibitor derivatives reveal improved selective antileukemic activity” (J Med Chem, 2010).

Each structure is given as a SMILES string. Activity calls are given as the source filed them. The rule behind the calls is not given here.

Assay [1] relates to SK-BR-3. The experiment in a line: Antiproliferative activity against human SK-BR-3 cells after 48 hrs by cell titer-glo assay. Conditions: SK-BR-3, 48 h. The assay is classed as functional, cell-based.
The subject of assay [2] is U-937. The experiment in a line: Antiproliferative activity against human U937 cells after 48 hrs by cell titer-glo assay. The assay is classed as functional, cell-based. Conditions: U-937, 48 h. Put shortly:
(§1)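 Cells kept in RPMI-1640 with 10% FBS at 37 °C, 5% CO2. 10^4 suspension cells were plated immediately before dosing. Compounds were added at 0.1–100 µM, final 1% DMSO, with DMSO vehicle control, and incubated 48 h. CellTiter-Glo luminescence was read. EC50 is the dose reducing luminescence to 50% of untreated cultures.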

For assay [3], the system named is HT-29. The experiment in a line: Antiproliferative activity against human HT-29 cells after 48 hrs by cell titer-glo assay. The assay is classed as functional, cell-based. Conditions: HT-29, 48 h.
The target of assay [4] is Histone deacetylase 1 (Homo sapiens) (UniProt Q13547). The experiment in a line: Inhibition of recombinant FLAG-tagged HDAC1 assessed as [3H]acetic acid release preincubated for 30 mins measured after 2 hrs by scintillation counting. The method in brief:
(§2)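 FLAG-tagged HDAC1 or HDAC6 was immunopurified from stably expressing cell lines and washed in HDAC buffer (10 mM Tris-HCl pH 8.0, 10 mM NaCl, 10% glycerol). Enzyme was preincubated with inhibitor (1 µM) for 30 min at 4 °C, then given 20 000 cpm [3H]peracetylated H4 peptide for 2 h at 37 °C. The reaction was stopped with acetic acid/HCl, extracted into ethyl acetate, and released [3H]acetate counted by scintillation.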

In assay [5] the test system is Jurkat. The experiment in a line: Antiproliferative activity against human Jurkat JA16 cells after 48 hrs by cell titer-glo assay. The class given is functional, cell-based.
For assay [6], the system named is HL-60. Description: Antiproliferative activity against human HL60 cells after 48 hrs by cell titer-glo assay. The class given is functional, cell-based. As to conditions: HL-60, 48 h.
In assay [7] the test system is K562. Description: Antiproliferative activity against human K562 cells after 48 hrs by cell titer-glo assay. The class given is functional, cell-based. As to conditions: K562, 48 h. The method in brief: as §1
For assay [8], the target named is T1, Protein deacetylase HDAC6 (Homo sapiens) (UniProt Q9UBN7).
T1 sequence (whole entry): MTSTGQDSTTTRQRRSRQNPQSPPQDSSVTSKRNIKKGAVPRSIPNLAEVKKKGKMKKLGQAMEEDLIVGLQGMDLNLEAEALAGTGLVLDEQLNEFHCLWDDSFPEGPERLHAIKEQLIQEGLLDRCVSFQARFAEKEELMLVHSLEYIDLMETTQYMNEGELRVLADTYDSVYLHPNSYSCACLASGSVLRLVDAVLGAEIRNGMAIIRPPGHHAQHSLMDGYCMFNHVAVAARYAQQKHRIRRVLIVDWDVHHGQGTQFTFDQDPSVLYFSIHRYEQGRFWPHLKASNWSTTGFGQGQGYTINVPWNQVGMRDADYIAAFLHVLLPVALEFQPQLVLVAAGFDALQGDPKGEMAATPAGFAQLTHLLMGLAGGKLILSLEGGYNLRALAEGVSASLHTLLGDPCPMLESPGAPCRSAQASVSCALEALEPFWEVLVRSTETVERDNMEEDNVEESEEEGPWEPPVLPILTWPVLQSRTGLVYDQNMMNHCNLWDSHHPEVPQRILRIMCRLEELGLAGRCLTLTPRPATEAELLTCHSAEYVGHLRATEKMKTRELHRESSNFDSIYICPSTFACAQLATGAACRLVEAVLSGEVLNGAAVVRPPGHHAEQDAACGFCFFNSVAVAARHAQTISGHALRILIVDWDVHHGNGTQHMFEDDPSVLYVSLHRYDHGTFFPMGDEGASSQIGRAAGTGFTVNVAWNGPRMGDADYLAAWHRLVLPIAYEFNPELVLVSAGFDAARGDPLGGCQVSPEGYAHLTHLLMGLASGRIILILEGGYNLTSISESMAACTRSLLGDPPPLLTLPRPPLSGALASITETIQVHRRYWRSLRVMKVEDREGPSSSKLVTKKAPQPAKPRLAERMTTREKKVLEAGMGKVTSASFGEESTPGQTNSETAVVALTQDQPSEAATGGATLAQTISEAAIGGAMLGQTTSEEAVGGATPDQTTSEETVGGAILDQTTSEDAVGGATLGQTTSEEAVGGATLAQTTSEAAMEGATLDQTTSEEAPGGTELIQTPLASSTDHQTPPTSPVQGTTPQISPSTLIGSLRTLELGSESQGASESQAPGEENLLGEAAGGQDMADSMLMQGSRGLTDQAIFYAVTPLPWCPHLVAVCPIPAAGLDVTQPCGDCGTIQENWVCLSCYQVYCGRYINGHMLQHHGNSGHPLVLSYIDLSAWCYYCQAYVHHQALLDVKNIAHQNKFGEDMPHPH
Description: Inhibition of recombinant FLAG-tagged HDAC6 assessed as [3H]acetic acid release preincubated for 30 mins measured after 2 hrs by scintillation counting. Put shortly: as §2

Chain of Histone deacetylase 1 (Homo sapiens) (Q13547 whole entry): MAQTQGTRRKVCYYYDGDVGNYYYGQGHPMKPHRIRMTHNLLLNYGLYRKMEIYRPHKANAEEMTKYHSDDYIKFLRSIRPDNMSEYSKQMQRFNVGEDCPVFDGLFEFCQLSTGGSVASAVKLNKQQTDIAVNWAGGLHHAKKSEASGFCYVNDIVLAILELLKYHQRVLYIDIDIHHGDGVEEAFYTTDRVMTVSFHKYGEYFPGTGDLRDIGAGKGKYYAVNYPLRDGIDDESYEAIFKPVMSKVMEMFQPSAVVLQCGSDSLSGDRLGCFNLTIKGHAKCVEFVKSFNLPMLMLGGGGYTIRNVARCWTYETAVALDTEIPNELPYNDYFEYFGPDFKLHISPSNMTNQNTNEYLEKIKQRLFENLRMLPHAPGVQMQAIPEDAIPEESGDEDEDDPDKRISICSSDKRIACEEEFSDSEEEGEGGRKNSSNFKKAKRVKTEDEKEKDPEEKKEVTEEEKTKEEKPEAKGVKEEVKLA

Turning to `O=C(CCCCCCC(=O)Nc1ccc([N+](=O)[O-])cc1)NO`, the values for the EC50 in assay [1], in assay [2] and in assay [3] were 58 µM, 22 µM and 76 µM, respectively.
On to `O=C(CCCCCCC(=O)Nc1ccc(Cl)cc1)NO`, for which the result in assay [4] and in assay [8] was Active. Also, the EC50 in assay [1] is 2.3 µM; in assay [2], 0.55 µM; in assay [5], 770 nM; in assay [6], 1870 nM; in assay [7], 3.3 µM; in assay [3], 2.1 µM.
With `O=C(CCCCCCC(=O)Nc1ccccc1-c1ccccc1)NO`, the concentration giving a half-maximal response (EC50) in assay [1] is 73.5 µM; in assay [2], 14 µM; in assay [3], 27 µM.
Turning to `O=C(CCCCCCC(=O)Nc1cccc(F)c1)NO`, the outcome in assay [4] and in assay [8] was Active. Also, the EC50 in assay [1] stood at 1.9 µM; in assay [2] it was 0.5 µM; in assay [5], 640 nM; in assay [6] it was 1250 nM; in assay [7], 2.4 µM; in assay [3], 1.4 µM.
With `O=C(CCCCCCC(=O)Nc1ccccc1Br)NO`, the EC50 stood at 17.5 µM in assay [1], 6.8 µM in assay [2] and 17 µM in assay [3].
With `O=C(CCCCCCC(=O)Nc1cccc(C(F)(F)F)c1)NO`, the half-maximal effective concentration (EC50) in assay [1] stood at 26 µM; in assay [2] it was 1.2 µM; in assay [3], 6.4 µM.
Turning to `O=C(CCCCCCC(=O)Nc1ccc(C(F)(F)F)cc1)NO`, the result in assay [4] and in assay [8] was Active. Moreover, the EC50 in assay [1] came out at 2.2 µM; in assay [2], 0.45 µM; in assay [5], 530 nM; in assay [6] it was 1540 nM; in assay [7] it was 2.1 µM; in assay [3], 1.4 µM.
Consider `O=C(CCCCCCC(=O)Nc1ccc(O)cc1)NO`, for which the EC50 in assay [1] came to 11 µM; in assay [2] it was 6.4 µM; in assay [3], 15 µM.
With `N#Cc1ccc(NC(=O)CCCCCCC(=O)NO)cc1`, the EC50 in assay [1] stood at 8.8 µM; in assay [2], 7 µM; in assay [3] it was 42 µM.
With `O=C(CCCCCCC(=O)Nc1[nH]c(=O)ncc1F)NO`, the EC50 is 40.5 µM in assay [1]; 26.5 µM in assay [2]; 16000 nM in assay [5]; 18000 nM in assay [6]; above 100 µM in assay [7]; 63 µM in assay [3].
On to `CN(C)c1ccc(NC(=O)CCCCCCC(=O)NO)cc1`, for which the outcome in assay [4] and in assay [8] was Active. For the same compound, the values for the EC50 in assay [1], in assay [2] and in assay [3] were 4.2 µM, 1.7 µM and 3.15 µM, respectively.
Turning to `O=C(CCCCCCC(=O)Nc1ccc2ccccc2c1)NO`, the result in assay [4] and in assay [8] was Active. Further, the EC50 in assay [1] was found to be 1.8 µM; in assay [2] it was 0.35 µM; in assay [5], 400 nM; in assay [6], 1160 nM; in assay [7], 3 µM; in assay [3] it was 0.85 µM.
For the compound `Nc1ccc(NC(=O)CCCCCCC(=O)NO)cc1`, the EC50 is 8.5 µM in assay [1], 6.4 µM in assay [2] and 18 µM in assay [3].
As to `O=C(CCCCCCC(=O)Nc1cccc2cccnc12)NO`, the results for the EC50 in assay [1], in assay [2] and in assay [3] were above 100 µM, 26 µM and above 100 µM, respectively.
Consider `O=C(O)CCCCCCC(=O)NO`, for which the EC50 is above 100 µM in assay [1]; above 100 µM in assay [2]; above 100000 nM in assay [5]; above 100000 nM in assay [6]; above 100 µM in assay [7]; above 100 µM in assay [3].
Regarding `O=C(CCCCCCC(=O)Nc1cccc(Cl)c1)NO`, the outcome in assay [4] and in assay [8] was Active. The EC50 in assay [1] was 2 µM; in assay [2], 0.35 µM; in assay [5], 580 nM; in assay [6], 2100 nM; in assay [7] it was 3.5 µM; in assay [3] it was 1 µM.
`O=C(CCCCCCC(=O)NO)NO` [SUBEROHYDROXAMIC ACID]: the results for the EC50 in assay [1], in assay [2] and in assay [3] were 27 µM, 23 µM and 32 µM, respectively.
In the case of `O=C(CCCCCCC(=O)Nc1ccc(F)cc1)NO`, the result in assay [4] and in assay [8] was Active. For the same compound, the results for the 50% effective concentration (EC50) in assay [1], in assay [2] and in assay [3] were 3 µM, 1.8 µM and 4.2 µM, respectively.
Regarding `O=C(CCCCCCC(=O)Nc1ccc2c(c1)Cc1ccccc1-2)NO`, the result in assay [4] and in assay [8] was Active. Further, the EC50 in assay [1] came out at 4 µM; in assay [2] it was 0.6 µM; in assay [5], 430 nM; in assay [6], 1130 nM; in assay [7], 3.5 µM; in assay [3], 2.5 µM.
